Data on 13 compounds can be found in ChEMBL document CHEMBL4184225, “Discovery of selective 2,4-diaminoquinazoline toll-like receptor 7 (TLR 7) agonists” (Bioorg Med Chem Lett, 2018).

For data set [1], the target named is Cytochrome P450 2C9 (Homo sapiens, UniProt P11712). Nature of the data set: Inhibition of CYP2C9 (unknown origin). It is filed as ADME.
Data set [2] addresses T1, Toll-like receptor 8 (Homo sapiens, UniProt Q9NR97).
T1 sequence (Q9NR97 whole entry): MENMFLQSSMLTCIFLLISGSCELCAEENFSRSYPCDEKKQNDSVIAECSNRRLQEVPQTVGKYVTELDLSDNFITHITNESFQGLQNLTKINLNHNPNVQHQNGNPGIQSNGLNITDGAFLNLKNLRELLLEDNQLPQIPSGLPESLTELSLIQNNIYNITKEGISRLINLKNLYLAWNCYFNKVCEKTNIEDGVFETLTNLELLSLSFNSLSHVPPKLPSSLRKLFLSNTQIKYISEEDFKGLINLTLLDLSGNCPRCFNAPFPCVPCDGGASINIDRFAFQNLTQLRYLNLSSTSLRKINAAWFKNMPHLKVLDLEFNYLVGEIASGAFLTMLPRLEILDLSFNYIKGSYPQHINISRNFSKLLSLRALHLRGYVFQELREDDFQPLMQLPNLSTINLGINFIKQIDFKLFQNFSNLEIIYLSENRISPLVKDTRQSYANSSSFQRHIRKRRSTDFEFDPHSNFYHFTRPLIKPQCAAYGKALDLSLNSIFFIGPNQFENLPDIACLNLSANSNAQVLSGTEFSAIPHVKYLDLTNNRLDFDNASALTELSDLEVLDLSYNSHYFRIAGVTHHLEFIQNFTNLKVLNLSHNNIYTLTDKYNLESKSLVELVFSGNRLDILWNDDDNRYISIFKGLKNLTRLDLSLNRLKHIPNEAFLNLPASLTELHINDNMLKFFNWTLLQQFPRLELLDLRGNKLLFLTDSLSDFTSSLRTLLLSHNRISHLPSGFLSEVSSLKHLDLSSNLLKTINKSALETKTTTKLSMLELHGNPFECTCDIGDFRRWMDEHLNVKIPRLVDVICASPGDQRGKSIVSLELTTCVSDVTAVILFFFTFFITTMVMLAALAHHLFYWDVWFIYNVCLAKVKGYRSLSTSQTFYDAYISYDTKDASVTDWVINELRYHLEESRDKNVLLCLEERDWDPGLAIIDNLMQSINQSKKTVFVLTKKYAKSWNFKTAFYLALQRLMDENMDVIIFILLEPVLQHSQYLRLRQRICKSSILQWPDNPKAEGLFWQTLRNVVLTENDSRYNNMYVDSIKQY
Kind of data set: Agonist activity at human TLR8 expressed in HEK293 cells assessed as induction of receptor activation incubated for 6 hrs by NF-kappaB-luciferase reporter gene assay. The note with it: hek293, 6 h. It is filed as cell-based. In a few lines: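 HEK293 cells transiently transfected overnight at 37°C with CMV-TLR8 plasmid (wild type or dLRR2 mutant) plus NFκB-luc reporter, then exposed to compound for 6 h at 37°C, 5% CO₂. Luciferase read-out. Quadruplicate dose-response. LEC is the concentration giving an effect at least two-fold above the assay SD, averaged over two or more independent experiments.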

Data set [3] in a line: AUClast in Sprague-Dawley rat liver at 10 mg/kg, po. It is filed as ADME, organism-based. The note with it: in vivo. In a few lines:
(§1)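 Healthy male Sprague-Dawley rats given a single oral dose of 10 mg/kg. Portal vein plasma, systemic plasma and liver sampled. Cmax and Tmax determined, and AUC over 0–last. Liver/plasma ratio calculated from AUC(0-last).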

Data set [4] can be described thus: Oral bioavailability in Sprague-Dawley rat at 10 mg/kg. To be noted: in vivo. It is filed as ADME, organism-based.
The target of data set [5] is Cytochrome P450 3A4 (Homo sapiens, UniProt P08684). Kind of data set: Inhibition of CYP3A4 (unknown origin). It counts as ADME.
Chain of Cytochrome P450 3A4 (P08684 whole entry): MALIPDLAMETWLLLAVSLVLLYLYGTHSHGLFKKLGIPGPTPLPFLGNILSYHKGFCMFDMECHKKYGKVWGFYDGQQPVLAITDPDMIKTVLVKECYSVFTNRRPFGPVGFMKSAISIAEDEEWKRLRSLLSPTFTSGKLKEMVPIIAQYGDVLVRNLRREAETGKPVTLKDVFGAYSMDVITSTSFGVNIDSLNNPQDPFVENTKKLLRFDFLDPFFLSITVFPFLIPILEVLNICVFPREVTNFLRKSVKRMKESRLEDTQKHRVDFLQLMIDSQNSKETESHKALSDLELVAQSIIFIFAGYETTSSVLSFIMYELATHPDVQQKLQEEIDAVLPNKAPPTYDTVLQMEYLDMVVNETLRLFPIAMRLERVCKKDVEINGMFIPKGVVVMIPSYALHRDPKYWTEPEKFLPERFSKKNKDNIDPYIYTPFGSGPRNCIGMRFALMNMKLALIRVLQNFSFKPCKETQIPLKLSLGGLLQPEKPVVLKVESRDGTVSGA
Data set [6] is described as follows: AUClast in Sprague-Dawley rat plasma at 10 mg/kg, po. It is filed as ADME, organism-based. Further details: dose 10 mg/kg, time 0 - last, route oral. In a few lines:
as §1

In data set [7] the target is Cytochrome P450 2D6 (Homo sapiens, UniProt P10635). Nature of the data set: Inhibition of CYP2D6 (unknown origin). It counts as ADME.
Chain of Cytochrome P450 2D6 (P10635 whole entry): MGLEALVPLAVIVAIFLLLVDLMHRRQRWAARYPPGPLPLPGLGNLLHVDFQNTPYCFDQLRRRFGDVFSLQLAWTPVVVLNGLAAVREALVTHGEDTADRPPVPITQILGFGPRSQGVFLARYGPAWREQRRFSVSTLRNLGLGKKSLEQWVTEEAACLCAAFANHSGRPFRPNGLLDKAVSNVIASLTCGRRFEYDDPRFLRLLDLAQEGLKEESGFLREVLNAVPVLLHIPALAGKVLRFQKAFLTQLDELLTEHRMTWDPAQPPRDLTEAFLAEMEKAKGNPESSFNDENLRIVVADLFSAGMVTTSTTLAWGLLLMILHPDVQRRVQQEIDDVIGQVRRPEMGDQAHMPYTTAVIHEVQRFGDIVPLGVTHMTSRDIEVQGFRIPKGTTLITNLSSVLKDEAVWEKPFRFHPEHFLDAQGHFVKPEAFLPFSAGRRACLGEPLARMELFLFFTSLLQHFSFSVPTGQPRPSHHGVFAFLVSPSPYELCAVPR
Data set [8] in a line: Cytotoxic activity against HEK293 cells assessed as reduction in cell viability incubated for 6 hrs. It counts as cell-based. The note with it: human. The procedure, abridged: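 HEK293 cells transfected with the CMV-TLR7 construct alone, treated with a compound dilution series for 6 h at 37°C, 5% CO₂. Viability read by ATP luminescence. Reported as CC50.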
Data set [9] can be described thus: Cmax in Sprague-Dawley rat portal vein at 10 mg/kg, po. It is filed as ADME, organism-based. Further details: dose 10 mg/kg, route oral. In a few lines: as §1
A short description of data set [10]: Cmax in Sprague-Dawley rat liver at 10 mg/kg, po.
Data set [11] addresses T2, Toll-like receptor 7 (Homo sapiens) (UniProt Q9NYK1).
T2 sequence (whole entry): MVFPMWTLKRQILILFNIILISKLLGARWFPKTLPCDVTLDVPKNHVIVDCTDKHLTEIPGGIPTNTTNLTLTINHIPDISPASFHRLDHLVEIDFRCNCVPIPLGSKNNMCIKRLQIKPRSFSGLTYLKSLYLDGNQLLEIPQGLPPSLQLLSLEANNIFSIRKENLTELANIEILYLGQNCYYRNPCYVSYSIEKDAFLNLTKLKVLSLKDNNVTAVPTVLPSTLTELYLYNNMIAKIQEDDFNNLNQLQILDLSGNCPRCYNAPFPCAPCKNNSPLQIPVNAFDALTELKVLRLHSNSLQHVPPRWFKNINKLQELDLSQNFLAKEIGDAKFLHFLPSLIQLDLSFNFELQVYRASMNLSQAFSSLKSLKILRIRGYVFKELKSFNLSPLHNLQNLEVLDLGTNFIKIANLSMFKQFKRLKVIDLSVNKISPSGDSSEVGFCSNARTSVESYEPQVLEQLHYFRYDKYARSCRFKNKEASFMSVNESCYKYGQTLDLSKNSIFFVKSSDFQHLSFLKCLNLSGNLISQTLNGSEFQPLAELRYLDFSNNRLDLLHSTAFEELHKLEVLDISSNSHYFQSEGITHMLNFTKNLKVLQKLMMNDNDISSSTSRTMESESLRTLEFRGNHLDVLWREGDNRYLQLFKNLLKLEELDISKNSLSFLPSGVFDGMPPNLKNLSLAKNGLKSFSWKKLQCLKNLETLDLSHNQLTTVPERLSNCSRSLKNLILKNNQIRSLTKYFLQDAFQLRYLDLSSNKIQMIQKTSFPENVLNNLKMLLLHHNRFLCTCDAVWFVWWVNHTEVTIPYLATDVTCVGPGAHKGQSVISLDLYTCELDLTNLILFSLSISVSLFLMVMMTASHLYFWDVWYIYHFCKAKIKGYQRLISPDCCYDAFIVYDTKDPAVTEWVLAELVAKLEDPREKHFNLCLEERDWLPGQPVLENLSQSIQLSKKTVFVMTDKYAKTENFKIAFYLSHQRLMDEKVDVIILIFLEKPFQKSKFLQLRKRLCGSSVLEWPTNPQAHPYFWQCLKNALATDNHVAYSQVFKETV
Kind of data set: Agonist activity at human TLR7 expressed in HEK293 cells assessed as induction of receptor activation incubated for 6 hrs by NF-kappaB-luciferase reporter gene assay. It counts as cell-based. The procedure, abridged:
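HEK293 cells transiently transfected overnight with CMV-TLR7 (wild type or dLRR2 mutant) plus NFκB-luc plasmids. Seeded at 1.67 x 10^5 cells/mL onto compound in 4% DMSO (stock), 6 h at 37°C, 5% CO2, luciferase readout. Quadruplicate dose-response. LEC is the concentration giving an effect at least two-fold above assay SD. Values averaged over independent experiments where repeated.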
For orientation: A reporter such as luciferase makes a cellular process visible.

Chain of Cytochrome P450 2C9 (P11712 whole entry): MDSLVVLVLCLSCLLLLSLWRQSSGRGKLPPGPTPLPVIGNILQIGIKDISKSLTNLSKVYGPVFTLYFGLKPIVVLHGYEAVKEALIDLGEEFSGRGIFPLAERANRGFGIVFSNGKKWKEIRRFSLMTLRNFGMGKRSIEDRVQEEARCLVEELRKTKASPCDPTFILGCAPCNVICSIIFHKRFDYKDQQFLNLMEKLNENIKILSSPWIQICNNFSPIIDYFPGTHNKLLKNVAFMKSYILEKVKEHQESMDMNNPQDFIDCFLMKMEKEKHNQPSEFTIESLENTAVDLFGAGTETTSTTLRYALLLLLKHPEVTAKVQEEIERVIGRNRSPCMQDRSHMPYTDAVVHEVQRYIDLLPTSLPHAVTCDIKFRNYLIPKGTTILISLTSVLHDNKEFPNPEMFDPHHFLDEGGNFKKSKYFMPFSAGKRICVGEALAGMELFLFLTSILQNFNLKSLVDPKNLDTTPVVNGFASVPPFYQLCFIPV

For the compound `CCCCNc1nc(N)nc2cccc(C(=O)N(C)Cc3ccccc3)c12`, the IC50 in [1] is > 10 µM; in data set [5] it was 8.5 µM; in [7] it was 5.6 µM. Besides, the MEC was > 25 µM in data set [2] and 0.53 µM in data set [11]. This compound showed an AUClast in data set [3] of 1064 ng·h/g. Besides, in data set [4], the bioavailability came to 1.2%. This compound returned an AUC(0-t) in data set [6] of 37 ng·h/mL. Further, in data set [8], the CC50 at 6 h is > 25 µM. Moreover, the Cmax came to 209 ng/mL in data set [9] and 369 ng/g in data set [10].
On to `CCCCNc1nc(N)nc2cccc(C(=O)N[C@@H](C)c3ccccc3)c12`, for which the IC50 in data set [1], in data set [5] and in data set [7] was > 10 µM in each case. Moreover, the MEC in data set [2] is > 25 µM; in data set [11], 0.09 µM. Also, the AUClast in data set [3] turned out to be 15841 ng·h/g. In [4], the bioavailability was 20%. In [6], this compound came in with an AUC(0-t) of 439 ng·h/mL. Moreover, the CC50 at 6 h in data set [8] is > 25 µM. Moreover, the Cmax was found to be 276 ng/mL in data set [9] and 4930 ng/g in data set [10].
Turning to `CCCCNc1nc(N)nc2cccc(C(=O)NC)c12`, the IC50 in [1] was 8 µM; in [5], > 10 µM; in data set [7] it was > 10 µM. Besides, the results for the MEC in data set [2] and in data set [11] were 0.39 µM and 0.35 µM, respectively. For the same compound, the CC50 at 6 h in [8] was > 25 µM.
Turning to `CCCCNc1nc(N)nc2ccccc12`, the results for the MEC in data set [2] and in data set [11] were 0.07 µM and 0.17 µM, respectively. This compound showed an AUClast in [3] of 6450 ng·h/g. In data set [4], this compound returned a bioavailability of 5.4%. For the same compound, the AUC(0-t) in data set [6] is 56 ng·h/mL. Also, the CC50 at 6 h in [8] was in the range of 18 to 25 µM. Besides, the Cmax in data set [9] is 583 ng/mL; in data set [10], 2030 ng/g.
For the compound `CCCCNc1nc(N)nc2cccc(C(=O)NCc3ccccc3)c12`, the IC50 is > 10 µM in data set [1], > 10 µM in data set [5] and 6.6 µM in data set [7]. For the same compound, the MEC worked out at 1.6 µM in data set [2] and 0.06 µM in data set [11]. For the same compound, the CC50 at 6 h in data set [8] was > 25 µM.
Consider `CCCCNc1nc(N)nc2cccc(OCc3ccc(CO)cc3OC)c12`, for which the IC50 is 5 µM in data set [1], > 10 µM in data set [5] and 4.4 µM in data set [7]. For the same compound, the MEC in [2] is > 25 µM; in data set [11] it was 0.03 µM. For the same compound, the CC50 at 6 h in [8] came out at 16 µM.
Regarding `CCCCNc1nc(N)nc2cccc(OCc3cccnc3)c12`, the 50% inhibitory concentration (IC50) in data set [1] was > 10 µM; in [5], 6.7 µM; in [7] it was > 10 µM. Further, the MEC in [2] was 0.53 µM; in data set [11], 0.03 µM. The CC50 at 6 h in [8] was > 25 µM.
As for `CCCCNc1nc(N)nc2cccc(OCc3ccccc3)c12`, the 50% inhibitory concentration (IC50) was > 10 µM in [1] and 5.7 µM in data set [7]. The MEC is 1.66 µM in data set [2] and 0.16 µM in data set [11]. In addition, the CC50 at 6 h in data set [8] worked out at 10 µM.
With `CCCCNc1nc(N)nc2cccc(C(=O)NC(C)C)c12`, the IC50 in data set [1], in data set [5] and in data set [7] was > 10 µM in each case. In addition, the MEC came to 15.55 µM in data set [2] and 2.05 µM in data set [11]. Besides, the CC50 at 6 h in data set [8] is > 25 µM.
As to `CCCCNc1nc(N)nc2cccc(C(=O)N[C@H](C)c3ccccc3)c12`, the IC50 in [1], in data set [5] and in [7] was > 10 µM in each case. Further, the MEC in data set [2] was > 25 µM; in [11] it was 2.29 µM. For the same compound, the CC50 at 6 h in data set [8] was > 25 µM.
With `CCCCNc1nc(N)nc2cccc(OCc3ccccn3)c12`, the IC50 in [1], in [5] and in data set [7] was > 10 µM in each case. Besides, the MEC is 18.5 µM in [2] and 0.49 µM in data set [11]. Moreover, the CC50 at 6 h in [8] was > 25 µM.
Turning to `CCCCNc1nc(N)nc2cccc(OCc3nccc(OC)c3OC)c12`, the IC50 in data set [1] is > 10 µM; in data set [5] it was 9.9 µM; in [7], > 10 µM. In addition, the MEC in data set [2] is > 25 µM; in data set [11], 0.03 µM. For the same compound, the CC50 at 6 h in data set [8] was found to be 16 µM.
Consider `CCCCNc1nc(N)nc2cccc(OCc3ccccc3OC)c12`, for which the IC50 in data set [1], in [5] and in data set [7] was > 10 µM in each case. Besides, the MEC in data set [2] is > 25 µM; in data set [11], 0.27 µM. In data set [8], the CC50 at 6 h is > 25 µM.

The term IC50 denotes the concentration that inhibits the measured activity by half. Broadly, the bioavailability is dose-corrected exposure relative to a reference, in per cent. Read a low bioavailability as little systemic uptake. In general, AUC(0-t) refers to the area under the concentration-time curve up to a stated or last time point. By CC50 is commonly meant the concentration giving 50% cytotoxicity. As a reminder, the Cmax is the highest concentration seen after dosing.
